Results from different studies.
Compare with care: the assays were run in different laboratories.
Target: Ephrin type-B receptor 2 (EPHB2, Homo sapiens, UniProt P29323)
One construct used (P29323 19-1055): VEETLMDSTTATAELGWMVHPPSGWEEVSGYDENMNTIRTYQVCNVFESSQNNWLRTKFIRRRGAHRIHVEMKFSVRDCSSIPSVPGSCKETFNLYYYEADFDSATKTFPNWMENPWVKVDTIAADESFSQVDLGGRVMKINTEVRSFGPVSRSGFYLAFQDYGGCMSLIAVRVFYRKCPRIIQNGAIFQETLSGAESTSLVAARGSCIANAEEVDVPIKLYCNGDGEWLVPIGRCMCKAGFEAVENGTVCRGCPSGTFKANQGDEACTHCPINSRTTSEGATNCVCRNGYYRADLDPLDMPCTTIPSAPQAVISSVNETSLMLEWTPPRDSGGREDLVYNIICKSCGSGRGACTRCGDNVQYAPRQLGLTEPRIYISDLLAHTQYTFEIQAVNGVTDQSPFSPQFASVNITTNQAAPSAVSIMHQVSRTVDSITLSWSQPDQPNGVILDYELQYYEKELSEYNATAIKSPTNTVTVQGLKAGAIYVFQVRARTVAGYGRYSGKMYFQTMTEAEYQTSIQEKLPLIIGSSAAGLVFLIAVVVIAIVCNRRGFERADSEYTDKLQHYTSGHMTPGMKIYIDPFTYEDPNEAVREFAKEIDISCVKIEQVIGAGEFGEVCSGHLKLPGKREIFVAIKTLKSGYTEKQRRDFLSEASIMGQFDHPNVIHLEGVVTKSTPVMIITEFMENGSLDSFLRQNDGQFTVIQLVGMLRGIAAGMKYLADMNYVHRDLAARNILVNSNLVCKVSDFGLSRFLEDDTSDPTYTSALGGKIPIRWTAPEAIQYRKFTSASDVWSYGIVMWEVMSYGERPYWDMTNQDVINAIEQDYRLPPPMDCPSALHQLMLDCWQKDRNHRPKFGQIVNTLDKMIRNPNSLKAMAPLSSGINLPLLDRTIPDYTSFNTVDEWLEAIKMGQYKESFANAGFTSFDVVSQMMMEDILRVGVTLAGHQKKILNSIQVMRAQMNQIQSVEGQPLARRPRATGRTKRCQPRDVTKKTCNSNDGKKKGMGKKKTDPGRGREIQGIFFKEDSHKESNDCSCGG

SMILES | test | setting | remaining binding [%]
c1cncc(-c2cccc(Nc3nccc(NC4CCCCC4)n3)c2)c1 | binding, competition with immobilised ligand | 10 µM | 90
O=C(O)[C@H]1[C@H](Cn2nnc3ccccc3c2=O)CC[C@@H]1C(=O)c1ccc(OCCC2CCOCC2)cc1 | cell-free assay, competition with immobilised ligand | 1 µM | 100
CN(C)c1nccc(-c2cnn3ncccc23)n1 | binding | 1 µM | 71
COc1cnc(Nc2cccc(S(N)(=O)=O)c2)nc1N1CCN(c2ccccc2)CC1 | binding, competition with immobilised ligand | 1 µM | 100
COc1ccnn2ncc(-c3ccnc(N(C)C)n3)c12 | binding | 1 µM | 100
Cc1cnc(Nc2ccc(C(=O)N3CCC(N4CCCC4)CC3)cc2)nc1-c1cc2ccccc2s1 | binding, competition with immobilised ligand | 1 µM | 65
Cc1nc(Cc2cccc(C(F)(F)F)c2)sc1-c1ccc(C(N)=O)nc1 | cell-free assay, competition with immobilised ligand | 1 µM | 86
CN(C)c1nccc(-c2cnc3ncccn23)n1 | binding | 1 µM | 92
O=C(NCC1CCOCC1)c1n[nH]cc1NC(=O)c1c(F)cccc1F | binding, competition with immobilised ligand | 1 µM | 98
N[C@H]1CCN(c2nccc(-c3cnn4ncccc34)n2)C1 | binding | 1 µM | 100
CS(=O)(=O)NCC[C@H](NC(=O)c1cncc2c1cnn2-c1ccc(F)cc1)c1ccnc(S(C)(=O)=O)c1 | cell-free assay, competition with immobilised ligand | 1 µM | 92
C[C@H]1CCN(c2nccc(-c3cnn4ncccc34)n2)C1 | binding | 1 µM | 0
CO[C@@H](C)c1c(Nc2ccc([C@H](N(C)C(=O)C3CCS(=O)(=O)CC3)C(F)(F)F)cc2)cnc2cc(Cl)nn12 | cell-free assay, competition with immobilised ligand | 1 µM | 76
O=C(NCCCN1CCOCC1)c1ccc(Nc2ncc(Cl)c(-c3ccc(Cl)s3)n2)cc1 | binding, competition with immobilised ligand | 1 µM | 100
FC(F)(F)Oc1cccc(-c2cnc3ccc(-c4ccncc4)nn23)c1 | cell-free assay, competition with immobilised ligand | 5 µM | 96
CO[C@H]1CC[C@H](CNc2ccc(S(=O)(=O)NC(=O)c3ccc(N4CCN(CC5=C(c6ccc(Cl)cc6)CC(C)(C)CC5)CC4)cc3Oc3cnc4[nH]ccc4c3)cc2[N+](=O)[O-])CC1 | cell-free assay, competition with immobilised ligand | 1 µM | 75
O=C(c1ccc(Nc2nccc(-c3cc4ccccc4s3)n2)cc1)N1CCC(N2CCCC2)CC1 | binding, competition with immobilised ligand | 1 µM | 100
CN(c1nccc(-c2cnn3ncccc23)n1)C1CC1 | binding | 1 µM | 100
COCCOc1nc(-c2ccc(Cl)nc2)nc2c1CN(C(=O)c1ncn3ccccc13)CC2 | cell-free assay, competition with immobilised ligand | 0.1 µM | 79
